Experimental data taken from ChEMBL document CHEMBL4382220, “Enhancement of the tail hydrophobic interactions within the carbonic anhydrase IX active site via structural extension: Design and synthesis of novel N-substituted isatins-SLC-0111 hybrids as carbonic anhydrase inhibitors and antitumor agents” (Eur J Med Chem, 2019).

Experiments:
Carbonic anhydrase 1 = Carbonic anhydrase 1 (Homo sapiens, UniProt P00915); assay: Inhibition of recombinant human carbonic anhydrase 1 by stopped flow CO2 hydration assay
Carbonic anhydrase 9 = Carbonic anhydrase 9 (Homo sapiens, UniProt Q16790)
MDA-MB-231 [1] = assay: Antiproliferative activity against human MDA-MB-231 cells after 48 hrs under hypoxic condition by MTT assay; format: functional, cell-based; settings: MDA-MB-231, 48 h
Summary of the method: (§1)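 MCF-7 and MDA-MB-231 cells (ATCC) grown in DMEM with 10% heat-inactivated FBS, 1% L-glutamine (2.5 mM), 10 mM HEPES, 50 μg/mL gentamycin and 100 μM CoCl2 as hypoxia inducer, 37 C, 5% CO2. MTT read-out after 48 h exposure. IC50 is the concentration giving 50% growth inhibition relative to untreated controls, mean ± S.D. of three separate experiments.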

MCF7 = assay: Antiproliferative activity against human MCF7 cells after 48 hrs under hypoxic condition by MTT assay; format: functional, cell-based; settings: MCF7, 48 h; summary of the method: as §1
MDA-MB-231 [2] = assay: Induction of apoptosis in human MDA-MB-231 cells assessed as early apoptotic cells after 24 hrs by Annexin V-FITC/propidium iodide staining based flow cytometry (reference value: 0.77%); format: functional
MDA-MB-231 [3] = assay: Induction of apoptosis in human MDA-MB-231 cells assessed as late apoptotic cells after 24 hrs by Annexin V-FITC/propidium iodide staining based flow cytometry (reference value: 0.26%); format: functional
MDA-MB-231 [4] = assay: Induction of apoptosis in human MDA-MB-231 cells assessed as necrotic cells after 24 hrs by Annexin V-FITC/propidium iodide staining based flow cytometry (reference value: 0.51%); format: functional
[5] = biological target: Vascular endothelial growth factor receptor 2 (Homo sapiens, UniProt P35968)
Chain of Vascular endothelial growth factor receptor 2 (P35968 whole entry): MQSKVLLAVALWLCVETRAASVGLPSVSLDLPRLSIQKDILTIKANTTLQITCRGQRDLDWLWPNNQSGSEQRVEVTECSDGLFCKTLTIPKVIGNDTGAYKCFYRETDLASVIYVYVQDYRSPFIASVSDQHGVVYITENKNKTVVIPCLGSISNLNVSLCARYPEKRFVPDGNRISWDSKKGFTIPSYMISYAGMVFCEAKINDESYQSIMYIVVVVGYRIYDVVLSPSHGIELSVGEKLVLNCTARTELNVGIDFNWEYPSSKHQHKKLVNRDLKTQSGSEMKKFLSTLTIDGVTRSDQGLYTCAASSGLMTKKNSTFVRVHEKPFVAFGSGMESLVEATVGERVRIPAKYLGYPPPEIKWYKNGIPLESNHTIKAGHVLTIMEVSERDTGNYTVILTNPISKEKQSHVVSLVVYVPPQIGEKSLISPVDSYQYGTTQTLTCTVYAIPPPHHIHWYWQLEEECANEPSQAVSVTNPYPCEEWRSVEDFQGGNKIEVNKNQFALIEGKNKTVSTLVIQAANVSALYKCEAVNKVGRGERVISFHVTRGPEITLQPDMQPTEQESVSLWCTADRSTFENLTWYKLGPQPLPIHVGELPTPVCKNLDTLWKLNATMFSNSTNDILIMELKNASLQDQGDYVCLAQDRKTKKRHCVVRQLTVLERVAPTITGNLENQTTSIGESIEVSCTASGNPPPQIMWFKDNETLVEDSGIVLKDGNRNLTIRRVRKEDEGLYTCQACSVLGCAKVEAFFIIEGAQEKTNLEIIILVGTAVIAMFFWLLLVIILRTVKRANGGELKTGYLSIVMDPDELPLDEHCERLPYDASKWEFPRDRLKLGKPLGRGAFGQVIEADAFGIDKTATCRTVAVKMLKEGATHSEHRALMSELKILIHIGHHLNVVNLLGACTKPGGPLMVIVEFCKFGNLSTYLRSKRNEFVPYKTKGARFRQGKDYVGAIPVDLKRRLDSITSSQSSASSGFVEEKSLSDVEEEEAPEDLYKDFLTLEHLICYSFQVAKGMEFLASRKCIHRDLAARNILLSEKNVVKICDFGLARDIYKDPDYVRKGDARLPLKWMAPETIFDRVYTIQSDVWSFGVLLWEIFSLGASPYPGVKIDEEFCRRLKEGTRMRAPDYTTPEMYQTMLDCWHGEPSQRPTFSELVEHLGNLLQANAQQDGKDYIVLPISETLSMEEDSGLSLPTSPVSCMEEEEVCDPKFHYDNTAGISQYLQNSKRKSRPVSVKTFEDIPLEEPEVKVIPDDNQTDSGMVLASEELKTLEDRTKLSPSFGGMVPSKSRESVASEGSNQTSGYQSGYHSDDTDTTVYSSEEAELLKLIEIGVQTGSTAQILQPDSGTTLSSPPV

Chain of Carbonic anhydrase 1 (P00915 whole entry): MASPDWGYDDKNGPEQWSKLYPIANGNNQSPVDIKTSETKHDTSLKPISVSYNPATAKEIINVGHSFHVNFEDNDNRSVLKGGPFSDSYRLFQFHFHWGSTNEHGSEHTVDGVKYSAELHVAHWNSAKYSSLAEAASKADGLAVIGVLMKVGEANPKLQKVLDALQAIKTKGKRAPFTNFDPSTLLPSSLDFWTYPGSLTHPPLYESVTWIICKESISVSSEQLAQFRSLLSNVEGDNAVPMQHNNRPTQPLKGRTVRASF

SMILES: Cc1ccc(CN2C(=O)/C(=N\c3ccc(NC(=O)Nc4ccc(S(N)(=O)=O)cc4)cc3)c3cc(Br)ccc32)cc1
- Ki (Carbonic anhydrase 1): 4640 nM
- Ki (Carbonic anhydrase 9): 26.4 nM

SMILES: COc1cccc2c1C(=O)c1c(O)c3c(c(O)c1C2=O)C[C@@](O)(C(=O)CO)C[C@@H]3O[C@H]1C[C@H](N)[C@H](O)[C@H](C)O1 [DOXORUBICIN]
- IC50 (MDA-MB-231 [1]): 8500 nM

SMILES: CN1C(=O)/C(=N\c2ccc(NC(=O)Nc3ccc(S(N)(=O)=O)cc3)cc2)c2cc(Cl)ccc21
- Ki (Carbonic anhydrase 1): 407 nM
- Ki (Carbonic anhydrase 9): 5.2 nM
- IC50 (MDA-MB-231 [1]): 7430 nM
- IC50 (MCF7): 12900 nM
- Activity (MDA-MB-231 [2]): 7.28%
- Activity (MDA-MB-231 [3]): 11.26%
- Activity (MDA-MB-231 [4]): 2.47%
- IC50 [5]: 261 nM

SMILES: CN1C(=O)/C(=N\c2ccc(NC(=O)Nc3ccc(S(N)(=O)=O)cc3)cc2)c2cc(Br)ccc21
- Ki (Carbonic anhydrase 1): 1960 nM
- Ki (Carbonic anhydrase 9): 9.2 nM

SMILES: N#Cc1ccc(CN2C(=O)/C(=N\c3ccc(NC(=O)Nc4ccc(S(N)(=O)=O)cc4)cc3)c3cc(Cl)ccc32)cc1
- Ki (Carbonic anhydrase 1): 8290 nM
- Ki (Carbonic anhydrase 9): 34.7 nM

SMILES: NS(=O)(=O)c1ccc(NC(=O)Nc2ccc(/N=C3\C(=O)N(Cc4ccccc4)c4ccccc43)cc2)cc1
- Ki (Carbonic anhydrase 1): 641 nM
- Ki (Carbonic anhydrase 9): 73.2 nM

SMILES: NS(=O)(=O)c1ccc(NC(=O)Nc2ccc(/N=C3\C(=O)N(Cc4ccccc4)c4ccc(Br)cc43)cc2)cc1
- Ki (Carbonic anhydrase 1): 5890 nM
- Ki (Carbonic anhydrase 9): 41.2 nM

SMILES: NS(=O)(=O)c1ccc(NC(=O)Nc2ccc(/N=C3\C(=O)N(Cc4cccc(F)c4)c4ccc(Br)cc43)cc2)cc1
- Ki (Carbonic anhydrase 1): 4700 nM
- Ki (Carbonic anhydrase 9): 61.2 nM

SMILES: Cc1ccc(CN2C(=O)/C(=N\c3ccc(NC(=O)Nc4ccc(S(N)(=O)=O)cc4)cc3)c3cc(Cl)ccc32)cc1
- Ki (Carbonic anhydrase 1): 6150 nM
- Ki (Carbonic anhydrase 9): 43 nM

SMILES: CCCN1C(=O)/C(=N\c2ccc(NC(=O)Nc3ccc(S(N)(=O)=O)cc3)cc2)c2ccccc21
- Ki (Carbonic anhydrase 1): 939 nM
- Ki (Carbonic anhydrase 9): 19.6 nM

SMILES: N#Cc1ccc(CN2C(=O)/C(=N\c3ccc(NC(=O)Nc4ccc(S(N)(=O)=O)cc4)cc3)c3ccccc32)cc1
- Ki (Carbonic anhydrase 1): 2290 nM
- Ki (Carbonic anhydrase 9): 9.7 nM
- IC50 (MDA-MB-231 [1]): 23200 nM
- IC50 (MCF7): 5970 nM
- IC50 [5]: 207 nM

SMILES: CCCN1C(=O)/C(=N\c2ccc(NC(=O)Nc3ccc(S(N)(=O)=O)cc3)cc2)c2cc(Br)ccc21
- Ki (Carbonic anhydrase 1): 2960 nM
- Ki (Carbonic anhydrase 9): 26.7 nM

SMILES: NS(=O)(=O)c1ccc(NC(=O)Nc2ccc(/N=C3\C(=O)N(Cc4ccccc4)c4ccc(Cl)cc43)cc2)cc1
- Ki (Carbonic anhydrase 1): 2500 nM
- Ki (Carbonic anhydrase 9): 86.1 nM

SMILES: NS(=O)(=O)c1ccc(NC(=O)Nc2ccc(/N=C3\C(=O)N(Cc4cccc(F)c4)c4ccc(Cl)cc43)cc2)cc1
- Ki (Carbonic anhydrase 1): 5100 nM
- Ki (Carbonic anhydrase 9): 58.8 nM

SMILES: NS(=O)(=O)c1ccc(NC(=O)Nc2ccc(/N=C3\C(=O)N(Cc4cccc(F)c4)c4ccccc43)cc2)cc1
- Ki (Carbonic anhydrase 1): 2070 nM
- Ki (Carbonic anhydrase 9): 54.5 nM

SMILES: Cc1ccc(CN2C(=O)/C(=N\c3ccc(NC(=O)Nc4ccc(S(N)(=O)=O)cc4)cc3)c3ccccc32)cc1
- Ki (Carbonic anhydrase 1): 6570 nM
- Ki (Carbonic anhydrase 9): 4.7 nM
- IC50 (MDA-MB-231 [1]): 48900 nM
- IC50 (MCF7): 11800 nM
- IC50 [5]: 462 nM

SMILES: CCCN1C(=O)/C(=N\c2ccc(NC(=O)Nc3ccc(S(N)(=O)=O)cc3)cc2)c2cc(Cl)ccc21
- Ki (Carbonic anhydrase 1): 607 nM
- Ki (Carbonic anhydrase 9): 8.2 nM
- IC50 (MDA-MB-231 [1]): 25600 nM
- IC50 (MCF7): 7360 nM
- IC50 [5]: 384 nM

SMILES: CN1C(=O)/C(=N\c2ccc(NC(=O)Nc3ccc(S(N)(=O)=O)cc3)cc2)c2ccccc21
- Ki (Carbonic anhydrase 1): 898 nM
- Ki (Carbonic anhydrase 9): 25.1 nM

SMILES: N#Cc1ccc(CN2C(=O)/C(=N\c3ccc(NC(=O)Nc4ccc(S(N)(=O)=O)cc4)cc3)c3cc(Br)ccc32)cc1
- Ki (Carbonic anhydrase 1): 5840 nM
- Ki (Carbonic anhydrase 9): 36.9 nM
